Measurements reported in ChEMBL document CHEMBL5705891, “Small-molecule kinase inhibitors provide insight into Mps1 cell cycle function” (Nat Chem Biol, 2010).
Activity calls are given as the source filed them. No cut-off for these calls is given here.

Key:
[1] = test system: UTRM10; assay: Reversal of Paclitaxel-induced mitotic arrest in UTRM10 cells (unknown origin) by immunoblot analysis; assay type: functional, cell-based
[2] = biological target: T1, Serine/threonine-protein kinase PLK4 (Homo sapiens) (UniProt O00444); assay: Induction of Plk4 in human U2OS cells assessed as bipolar cell division of cell populations with extra centrosomes by centrin staining based analysis; settings: filed as activator
T1 sequence (whole entry): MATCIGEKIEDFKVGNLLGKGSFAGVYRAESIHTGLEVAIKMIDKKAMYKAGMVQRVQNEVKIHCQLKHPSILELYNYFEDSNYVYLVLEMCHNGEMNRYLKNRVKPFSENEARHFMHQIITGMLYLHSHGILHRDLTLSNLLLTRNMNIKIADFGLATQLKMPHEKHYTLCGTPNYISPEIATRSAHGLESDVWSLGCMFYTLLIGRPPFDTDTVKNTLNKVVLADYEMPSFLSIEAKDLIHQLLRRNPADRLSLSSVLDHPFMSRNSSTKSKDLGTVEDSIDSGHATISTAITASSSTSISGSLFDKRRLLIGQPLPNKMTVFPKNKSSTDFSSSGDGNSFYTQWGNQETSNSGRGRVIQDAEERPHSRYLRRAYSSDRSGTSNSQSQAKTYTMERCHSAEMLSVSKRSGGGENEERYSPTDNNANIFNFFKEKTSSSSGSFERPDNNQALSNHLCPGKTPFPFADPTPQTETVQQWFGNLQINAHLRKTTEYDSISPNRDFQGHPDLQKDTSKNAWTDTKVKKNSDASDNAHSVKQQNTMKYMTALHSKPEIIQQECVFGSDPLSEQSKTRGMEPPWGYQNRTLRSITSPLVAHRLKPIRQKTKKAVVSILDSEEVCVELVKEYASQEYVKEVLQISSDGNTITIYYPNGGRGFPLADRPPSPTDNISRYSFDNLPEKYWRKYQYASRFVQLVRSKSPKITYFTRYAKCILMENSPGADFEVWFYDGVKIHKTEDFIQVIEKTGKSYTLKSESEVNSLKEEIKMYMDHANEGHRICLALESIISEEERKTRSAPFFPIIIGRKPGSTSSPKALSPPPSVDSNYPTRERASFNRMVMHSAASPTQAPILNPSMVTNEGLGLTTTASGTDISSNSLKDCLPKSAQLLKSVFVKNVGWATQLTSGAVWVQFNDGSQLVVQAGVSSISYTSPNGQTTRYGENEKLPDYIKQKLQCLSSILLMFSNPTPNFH
How it was run: (§1)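 U2OS cells with doxycycline-inducible Plk4 were induced with doxycycline (2 μg·ml⁻¹) or given DMSO. Metaphase spindles carrying more than 2 centrosomes were counted by centrin staining (~300 spindles), and spindle polarity was followed by centrin/α-tubulin/DNA immunofluorescence.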

[3] = test system: U2OS; assay: Induction of extra centrosomes in cell populations of thymidine-treated human U2OS cells expressing H2B-GFP and Plk4 overexpression assessed as fold delay in anaphase onset measured for 30 mins by time lapse imaging analysis relative to control; assay type: functional; settings: 0.5 h
How it was run: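 Doxycycline-inducible Plk4 U2OS cells expressing H2B-GFP were blocked with thymidine for 18 hrs and released into doxycycline (2 μg·ml⁻¹) for 10 hrs. A second 18-hr thymidine block followed, then release for 6 hrs before 5 μM inhibitor, with or without Plk4 induction. Cells were imaged by time-lapse at 37°C, 5% CO₂, timed from NEBD, and bipolar versus multipolar anaphases were scored. Values are mean ± SD of 3 independent experiments.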

[4] = biological target: T1, Serine/threonine-protein kinase PLK4 (Homo sapiens); assay: Induction of Plk4 in human U2OS cells assessed as increase in cell populations with extra centrosomes by centrin staining based analysis relative to control; settings: filed as activator; how it was run: as §1
[5] = biological target: T1, Serine/threonine-protein kinase PLK4 (Homo sapiens); assay: Induction of Plk4 in human U2OS cells assessed as resolution of metaphase multipolar spindles into bipolar spindles in anaphase in cell populations with extra centrosomes by centrin staining based analysis; settings: filed as activator; how it was run: as §1
[6] = test system: UTRM10; assay: Effect on thymidine-treated UTRM10 cells (unknown origin) with Mps1-/- incubated for 24 to 72 hrs by immunoblot analysis; assay type: functional, cell-based; settings: time lower 24.0 hrs, time upper […]
[7] = biological target: T2, Cyclin-G-associated kinase (Homo sapiens) (UniProt O14976); assay: Inhibition of GAK (unknown origin) assessed as residual enzyme activity at 10 uM by Ambit kinase binding assay relative to control
T2 sequence (whole entry): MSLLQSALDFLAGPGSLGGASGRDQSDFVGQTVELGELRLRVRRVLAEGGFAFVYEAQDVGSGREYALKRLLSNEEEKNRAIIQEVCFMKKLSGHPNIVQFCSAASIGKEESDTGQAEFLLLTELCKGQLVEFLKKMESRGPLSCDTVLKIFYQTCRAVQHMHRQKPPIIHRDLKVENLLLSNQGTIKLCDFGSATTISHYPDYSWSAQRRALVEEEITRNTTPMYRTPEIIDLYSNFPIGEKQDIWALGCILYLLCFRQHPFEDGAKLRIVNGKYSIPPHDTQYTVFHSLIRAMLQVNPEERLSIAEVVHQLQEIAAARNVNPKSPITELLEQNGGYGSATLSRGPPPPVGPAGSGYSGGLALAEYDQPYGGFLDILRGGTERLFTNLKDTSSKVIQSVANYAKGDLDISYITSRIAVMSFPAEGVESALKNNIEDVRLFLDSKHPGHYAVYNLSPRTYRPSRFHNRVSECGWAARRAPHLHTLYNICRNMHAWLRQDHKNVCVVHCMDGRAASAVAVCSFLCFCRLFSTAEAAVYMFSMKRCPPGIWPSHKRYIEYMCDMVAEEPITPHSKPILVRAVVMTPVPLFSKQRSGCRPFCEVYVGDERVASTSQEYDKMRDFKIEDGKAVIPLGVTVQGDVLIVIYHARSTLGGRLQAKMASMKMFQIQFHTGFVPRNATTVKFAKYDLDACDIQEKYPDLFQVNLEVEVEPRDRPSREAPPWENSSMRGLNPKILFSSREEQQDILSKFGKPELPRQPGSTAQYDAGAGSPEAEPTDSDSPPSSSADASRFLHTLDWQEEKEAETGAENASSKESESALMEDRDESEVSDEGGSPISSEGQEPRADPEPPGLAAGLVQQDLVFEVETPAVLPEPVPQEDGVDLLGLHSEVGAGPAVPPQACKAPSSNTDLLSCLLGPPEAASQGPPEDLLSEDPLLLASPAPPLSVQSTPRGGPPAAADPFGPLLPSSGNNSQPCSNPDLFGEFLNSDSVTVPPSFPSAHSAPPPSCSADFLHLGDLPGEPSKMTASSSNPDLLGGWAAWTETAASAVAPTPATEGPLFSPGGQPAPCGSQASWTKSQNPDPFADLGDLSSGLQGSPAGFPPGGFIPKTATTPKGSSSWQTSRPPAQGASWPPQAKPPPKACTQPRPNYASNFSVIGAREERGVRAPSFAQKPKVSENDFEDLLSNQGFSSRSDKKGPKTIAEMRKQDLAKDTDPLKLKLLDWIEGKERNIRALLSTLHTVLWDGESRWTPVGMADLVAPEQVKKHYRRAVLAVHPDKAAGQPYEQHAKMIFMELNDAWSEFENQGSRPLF

[8] = biological target: Protein-tyrosine kinase 2-beta (Homo sapiens, UniProt Q14289); assay: Inhibition of PTK2B (unknown origin) assessed as residual enzyme activity at 10 uM by Ambit kinase binding assay relative to control
[9] = test system: U2OS; assay: Reversal of s-trityl cysteine-induced mitotic arrest in human U2OS cells assessed as Ser10 phosphorylated Histone H3-positive 4c population at 10 uM incubated for 16 hrs by flow cytometry (reference value: 50 %); assay type: functional
[10] = test system: U2OS; assay: Reversal of s-trityl cysteine-induced mitotic arrest in human U2OS cells assessed as Ser10 phosphorylated Histone H3-positive 4c population at 5 uM incubated for 16 hrs by flow cytometry (reference value: 50 %); assay type: functional
[11] = test system: UTRM10; assay: Upregulation of phosphorylated histone H3 level in UTRM10 cells (unknown origin) upto 10 uM by immunoblot analysis; assay type: functional, cell-based
[12] = biological target: Cyclin-G-associated kinase (Homo sapiens, UniProt O14976); assay: Binding affinity to GAK (unknown origin) assessed as dissociation constant by Ambit kinase binding assay
[13] = biological target: Serine/threonine-protein kinase PLK4 (Homo sapiens, UniProt O00444); assay: Binding affinity to PLK4 (unknown origin) assessed as dissociation constant by Ambit kinase binding assay
[14] = test system: U2OS; assay: Reversal of nocodazole-induced mitotic arrest in human U2OS cells assessed as decrease in cyclin B level at 0.3 to 10 uM incubated for 4 hrs by immunoblot analysis; assay type: functional, cell-based; settings: dose 0.3-10 µM
[15] = test system: U2OS; assay: Reversal of nocodazole-induced mitotic arrest in human U2OS cells assessed as decrease in cyclin B level at 10 uM incubated for 4 hrs in presence of MG132 by immunoblot analysis; assay type: functional, cell-based
[16] = biological target: Serine/threonine-protein kinase 33 (Homo sapiens, UniProt Q9BYT3); assay: Binding affinity to STK33 (unknown origin) assessed as dissociation constant by Ambit kinase binding assay
[17] = biological target: Serine/threonine-protein kinase PLK1 (Homo sapiens, UniProt P53350); assay: Binding affinity to PLK1 (unknown origin) assessed as dissociation constant by Ambit kinase binding assay
[18] = biological target: Serine/threonine-protein kinase PLK3 (Homo sapiens, UniProt Q9H4B4); assay: Binding affinity to PLK3 (unknown origin) assessed as dissociation constant by Ambit kinase binding assay
[19] = biological target: Receptor-type tyrosine-protein kinase FLT3 (Homo sapiens) (UniProt P36888); assay: Inhibition of FLT3 (unknown origin) assessed as residual enzyme activity at 10 uM by Ambit kinase binding assay relative to control
Sequence of Receptor-type tyrosine-protein kinase FLT3 (Homo sapiens) (P36888 whole entry): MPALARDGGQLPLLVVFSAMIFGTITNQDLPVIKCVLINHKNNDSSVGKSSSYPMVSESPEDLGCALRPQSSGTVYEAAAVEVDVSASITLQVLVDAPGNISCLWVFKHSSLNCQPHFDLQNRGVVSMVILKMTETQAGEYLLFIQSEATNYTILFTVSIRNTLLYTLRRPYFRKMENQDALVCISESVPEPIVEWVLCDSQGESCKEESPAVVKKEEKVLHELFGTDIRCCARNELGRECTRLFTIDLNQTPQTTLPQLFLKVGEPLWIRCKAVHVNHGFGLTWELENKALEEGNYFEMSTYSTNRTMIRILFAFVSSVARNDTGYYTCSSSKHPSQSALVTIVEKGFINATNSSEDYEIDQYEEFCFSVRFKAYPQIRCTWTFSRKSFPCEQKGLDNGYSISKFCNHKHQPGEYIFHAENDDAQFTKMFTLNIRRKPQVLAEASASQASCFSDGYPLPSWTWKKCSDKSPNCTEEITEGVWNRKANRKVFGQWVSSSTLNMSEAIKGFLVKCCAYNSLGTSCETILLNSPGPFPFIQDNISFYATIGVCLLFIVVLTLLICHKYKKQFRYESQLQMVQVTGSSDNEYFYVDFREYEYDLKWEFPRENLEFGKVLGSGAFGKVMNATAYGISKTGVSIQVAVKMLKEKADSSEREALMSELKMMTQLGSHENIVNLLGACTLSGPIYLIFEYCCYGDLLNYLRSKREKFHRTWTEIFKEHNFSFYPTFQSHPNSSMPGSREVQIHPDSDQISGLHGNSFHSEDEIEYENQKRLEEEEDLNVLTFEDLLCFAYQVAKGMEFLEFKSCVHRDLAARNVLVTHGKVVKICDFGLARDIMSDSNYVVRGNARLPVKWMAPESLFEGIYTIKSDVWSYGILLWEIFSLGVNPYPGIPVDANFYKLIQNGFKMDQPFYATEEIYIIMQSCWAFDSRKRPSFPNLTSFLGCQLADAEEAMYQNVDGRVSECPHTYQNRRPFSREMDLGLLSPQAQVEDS

Sequence of Serine/threonine-protein kinase PLK3 (Q9H4B4 whole entry): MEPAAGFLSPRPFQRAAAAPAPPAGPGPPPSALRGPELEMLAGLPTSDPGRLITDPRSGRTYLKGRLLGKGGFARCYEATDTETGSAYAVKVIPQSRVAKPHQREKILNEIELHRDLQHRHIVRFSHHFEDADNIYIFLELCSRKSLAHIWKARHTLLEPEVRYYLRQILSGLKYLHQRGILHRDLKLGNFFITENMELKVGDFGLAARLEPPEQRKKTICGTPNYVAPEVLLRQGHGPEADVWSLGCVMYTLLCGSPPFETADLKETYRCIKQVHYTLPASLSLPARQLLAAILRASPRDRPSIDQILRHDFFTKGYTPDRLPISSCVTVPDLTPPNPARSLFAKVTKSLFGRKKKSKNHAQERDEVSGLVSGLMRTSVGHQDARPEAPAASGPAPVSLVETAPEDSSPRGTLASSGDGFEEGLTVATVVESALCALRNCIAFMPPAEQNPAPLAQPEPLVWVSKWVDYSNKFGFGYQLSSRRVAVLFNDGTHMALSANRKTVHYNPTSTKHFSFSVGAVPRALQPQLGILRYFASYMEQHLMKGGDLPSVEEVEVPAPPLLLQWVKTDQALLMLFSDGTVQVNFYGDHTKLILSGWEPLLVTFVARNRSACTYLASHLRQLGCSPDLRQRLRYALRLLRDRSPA
Sequence of Protein-tyrosine kinase 2-beta (Q14289 whole entry, looked up): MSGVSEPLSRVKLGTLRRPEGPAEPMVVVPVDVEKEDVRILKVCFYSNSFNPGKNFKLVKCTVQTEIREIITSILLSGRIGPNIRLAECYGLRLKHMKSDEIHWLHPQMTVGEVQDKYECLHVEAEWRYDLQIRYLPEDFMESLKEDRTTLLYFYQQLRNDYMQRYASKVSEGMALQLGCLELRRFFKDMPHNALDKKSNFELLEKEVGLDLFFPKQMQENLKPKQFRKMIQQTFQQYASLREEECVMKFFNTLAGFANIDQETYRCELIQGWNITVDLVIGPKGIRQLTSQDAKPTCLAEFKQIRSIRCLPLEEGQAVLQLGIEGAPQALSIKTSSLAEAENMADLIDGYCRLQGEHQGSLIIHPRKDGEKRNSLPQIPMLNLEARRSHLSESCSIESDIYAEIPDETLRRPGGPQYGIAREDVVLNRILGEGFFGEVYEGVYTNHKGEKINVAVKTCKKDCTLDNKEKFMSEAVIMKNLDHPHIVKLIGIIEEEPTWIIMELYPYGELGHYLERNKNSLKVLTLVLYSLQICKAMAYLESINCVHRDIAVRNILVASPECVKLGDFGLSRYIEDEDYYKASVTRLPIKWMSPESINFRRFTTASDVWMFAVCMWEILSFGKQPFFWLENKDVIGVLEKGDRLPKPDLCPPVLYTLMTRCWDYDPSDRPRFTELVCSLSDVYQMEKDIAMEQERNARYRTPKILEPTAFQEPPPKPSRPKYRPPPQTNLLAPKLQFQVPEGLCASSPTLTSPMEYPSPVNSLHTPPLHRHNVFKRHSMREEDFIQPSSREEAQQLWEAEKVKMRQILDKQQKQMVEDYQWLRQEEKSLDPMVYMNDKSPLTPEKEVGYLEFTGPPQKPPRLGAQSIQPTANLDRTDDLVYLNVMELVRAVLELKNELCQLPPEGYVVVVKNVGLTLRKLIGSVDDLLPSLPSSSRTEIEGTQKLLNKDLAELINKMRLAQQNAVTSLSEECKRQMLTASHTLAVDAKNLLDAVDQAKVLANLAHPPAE
Sequence of Serine/threonine-protein kinase 33 (Q9BYT3 whole entry): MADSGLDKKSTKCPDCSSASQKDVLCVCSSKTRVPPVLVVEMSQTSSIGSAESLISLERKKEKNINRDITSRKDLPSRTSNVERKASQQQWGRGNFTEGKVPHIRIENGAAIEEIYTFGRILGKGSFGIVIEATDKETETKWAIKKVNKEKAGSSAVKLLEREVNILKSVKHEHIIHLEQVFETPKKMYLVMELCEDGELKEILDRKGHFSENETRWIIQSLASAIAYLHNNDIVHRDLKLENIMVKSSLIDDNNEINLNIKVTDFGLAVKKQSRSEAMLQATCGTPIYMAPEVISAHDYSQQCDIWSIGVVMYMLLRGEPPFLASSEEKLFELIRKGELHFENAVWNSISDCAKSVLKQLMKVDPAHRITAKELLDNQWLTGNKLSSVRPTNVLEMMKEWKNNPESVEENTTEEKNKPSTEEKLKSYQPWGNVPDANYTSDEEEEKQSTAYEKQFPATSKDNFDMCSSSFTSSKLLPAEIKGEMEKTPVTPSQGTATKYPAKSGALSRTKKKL
Sequence of Serine/threonine-protein kinase PLK1 (P53350 whole entry): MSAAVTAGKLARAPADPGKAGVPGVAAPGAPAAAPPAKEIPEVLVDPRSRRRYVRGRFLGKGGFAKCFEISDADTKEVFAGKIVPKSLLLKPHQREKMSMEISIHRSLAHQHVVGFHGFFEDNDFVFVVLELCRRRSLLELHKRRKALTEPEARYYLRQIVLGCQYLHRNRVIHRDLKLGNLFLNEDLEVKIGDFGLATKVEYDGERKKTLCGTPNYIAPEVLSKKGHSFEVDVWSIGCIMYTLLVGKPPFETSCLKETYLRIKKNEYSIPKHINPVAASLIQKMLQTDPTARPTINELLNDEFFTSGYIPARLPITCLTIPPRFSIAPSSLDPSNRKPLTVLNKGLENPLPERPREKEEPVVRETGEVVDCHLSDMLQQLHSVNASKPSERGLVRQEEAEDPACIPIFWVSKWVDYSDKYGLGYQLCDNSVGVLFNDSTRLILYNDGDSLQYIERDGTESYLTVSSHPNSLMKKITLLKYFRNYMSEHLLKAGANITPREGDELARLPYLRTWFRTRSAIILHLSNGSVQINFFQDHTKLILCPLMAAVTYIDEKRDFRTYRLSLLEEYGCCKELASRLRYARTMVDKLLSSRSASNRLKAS

Cc1cc(Nc2cc(N3CCN(C)CC3)nc(Sc3ccc(NC(=O)C4CC4)cc3)n2)n[nH]1
Activity [1]: Active

C[C@H]1c2cccc(O)c2C(=O)C2=C(O)[C@]3(O)C(=O)C(C(N)=O)=C(O)[C@@H](N(C)C)[C@@H]3[C@@H](O)[C@@H]21 [DOXYCYCLINE ANHYDROUS]
Activity [2]: Active | fold change (FC) [3]: 2 | Activity [4]: 80% | Activity [5]: Active | Activity [6]: inactive

CCOc1cc(N2CCC(O)CC2)ccc1Nc1ncc2c(n1)N(C1CCCC1)CCC(=O)N2C
Activity [7]: 2% | Activity [8]: 24% | Activity [9]: 4% | Activity [10]: 14% | Activity [11]: Active | Kd [12]: 140 nM | Kd [13]: 3100 nM | Activity [14]: Active | Activity [15]: inactive | Kd [16]: 5000 nM | Kd [17]: 61 nM | Kd [18]: 1600 nM | Activity [19]: 0%
